Source: ChEMBL document CHEMBL3862017, “Synthesis and evaluation of the structural elements in alkylated tetrahydroisoquinolines for binding to CNS receptors” (Bioorg Med Chem, 2016)
Each block holds one compound with its values, some of them ahead of it.

Key:
[1] = molecular target: T1, D(4) dopamine receptor (Rattus norvegicus, UniProt P30729)
T1 sequence (P30729 whole entry): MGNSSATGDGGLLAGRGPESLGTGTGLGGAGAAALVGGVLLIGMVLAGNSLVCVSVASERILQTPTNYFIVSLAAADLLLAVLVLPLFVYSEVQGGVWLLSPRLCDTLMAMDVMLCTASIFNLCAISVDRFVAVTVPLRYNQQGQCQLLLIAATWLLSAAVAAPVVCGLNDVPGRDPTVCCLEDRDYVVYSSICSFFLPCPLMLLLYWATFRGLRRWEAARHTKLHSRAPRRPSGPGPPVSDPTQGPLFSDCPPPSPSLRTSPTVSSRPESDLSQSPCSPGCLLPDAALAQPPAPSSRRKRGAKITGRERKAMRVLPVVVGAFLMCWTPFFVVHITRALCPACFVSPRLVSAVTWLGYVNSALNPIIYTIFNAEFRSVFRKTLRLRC

[2] = molecular target: Histamine H1 receptor (Homo sapiens, UniProt P35367); assay: Displacement of [3H]-pyrilamine from human histamine H1 receptor by liquid scintillation counting method
Method in brief: (§1)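 Binding assays run by the NIMH Psychoactive Drug Screening Program (PDSP) using its previously reported methods and radioligands. Affinity is given as Ki.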

[3] = molecular target: 5-hydroxytryptamine receptor 2B (Homo sapiens, UniProt P41595); assay: Displacement of [3H]-LSD from human 5-HT2B receptor by liquid scintillation counting method
Method in brief: as §1

[4] = molecular target: D(2) dopamine receptor (Homo sapiens) (UniProt P14416); assay: Displacement of [3H]-N-methylspiperone from human dopamine D2 receptor by liquid scintillation counting method; parameters: concentration or dose not given beside the values; settings: concentration not given here
Method in brief: as §1

[5] = molecular target: 5-hydroxytryptamine receptor 2A (Homo sapiens, UniProt P28223); assay: Displacement of [3H]-ketanserin from human 5-HT2A receptor by liquid scintillation counting method; settings: for inhibition: concentration not given here
Method in brief: as §1

[6] = molecular target: 5-hydroxytryptamine receptor 7 (Homo sapiens) (UniProt P34969); assay: Displacement of [3H]-LSD from human 5-HT7 receptor by liquid scintillation counting method; settings: concentration not given here
Method in brief: as §1

[7] = molecular target: T2, 5-hydroxytryptamine receptor 2C (Homo sapiens, UniProt P28335); assay: Displacement of [3H]-mesulergine from human 5-HT2C receptor by liquid scintillation counting method; settings: for inhibition (INH): human
T2 sequence (P28335 whole entry): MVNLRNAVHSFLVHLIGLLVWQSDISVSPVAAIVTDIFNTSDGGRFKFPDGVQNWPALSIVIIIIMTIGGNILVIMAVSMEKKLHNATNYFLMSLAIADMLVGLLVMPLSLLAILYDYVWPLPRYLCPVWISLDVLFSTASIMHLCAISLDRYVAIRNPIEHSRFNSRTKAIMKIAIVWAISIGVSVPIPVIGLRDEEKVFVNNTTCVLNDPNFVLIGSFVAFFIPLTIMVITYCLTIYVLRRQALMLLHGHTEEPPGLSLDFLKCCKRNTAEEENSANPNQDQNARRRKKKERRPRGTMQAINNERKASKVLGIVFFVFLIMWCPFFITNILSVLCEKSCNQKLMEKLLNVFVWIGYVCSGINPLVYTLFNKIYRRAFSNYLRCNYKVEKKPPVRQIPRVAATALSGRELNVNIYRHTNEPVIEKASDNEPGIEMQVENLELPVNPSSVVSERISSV
Method in brief: as §1

[8] = molecular target: T3, 5-hydroxytryptamine receptor 1A (Homo sapiens) (UniProt P08908); assay: Displacement of [3H]-8-OH-DPAT from human 5-HT1A receptor by liquid scintillation counting method; settings: concentration not given here
T3 sequence (whole entry): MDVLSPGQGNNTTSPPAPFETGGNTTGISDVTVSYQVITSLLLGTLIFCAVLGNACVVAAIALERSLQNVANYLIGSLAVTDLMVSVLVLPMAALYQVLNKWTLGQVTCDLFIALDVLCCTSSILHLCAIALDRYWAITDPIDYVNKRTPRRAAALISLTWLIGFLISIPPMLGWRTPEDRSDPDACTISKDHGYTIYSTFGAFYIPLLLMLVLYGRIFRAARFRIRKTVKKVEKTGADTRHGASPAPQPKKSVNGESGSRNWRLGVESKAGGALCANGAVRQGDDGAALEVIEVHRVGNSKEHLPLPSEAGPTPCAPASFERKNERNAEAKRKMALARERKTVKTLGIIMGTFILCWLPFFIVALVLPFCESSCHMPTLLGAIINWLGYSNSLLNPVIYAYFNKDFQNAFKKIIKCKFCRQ
Method in brief: as §1

[9] = molecular target: D(3) dopamine receptor (Homo sapiens) (UniProt P35462); assay: Displacement of [3H]-N-methylspiperone from human dopamine D3 receptor by liquid scintillation counting method; settings: concentration not given here
Method in brief: as §1

Chain of 5-hydroxytryptamine receptor 7 (Homo sapiens) (P34969 whole entry): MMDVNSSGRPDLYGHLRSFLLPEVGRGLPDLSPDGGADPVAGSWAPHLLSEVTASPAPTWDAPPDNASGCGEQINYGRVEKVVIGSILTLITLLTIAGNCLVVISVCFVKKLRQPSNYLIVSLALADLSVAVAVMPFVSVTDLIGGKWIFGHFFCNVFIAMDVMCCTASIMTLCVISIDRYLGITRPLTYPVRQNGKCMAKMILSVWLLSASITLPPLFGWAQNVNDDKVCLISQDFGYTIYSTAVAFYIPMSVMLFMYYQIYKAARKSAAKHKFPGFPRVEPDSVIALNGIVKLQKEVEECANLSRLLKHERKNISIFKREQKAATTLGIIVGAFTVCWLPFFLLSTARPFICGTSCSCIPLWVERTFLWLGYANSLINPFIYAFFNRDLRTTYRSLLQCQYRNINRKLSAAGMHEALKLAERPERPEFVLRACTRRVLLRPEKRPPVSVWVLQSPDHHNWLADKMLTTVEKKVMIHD
Chain of 5-hydroxytryptamine receptor 2A (P28223 whole entry): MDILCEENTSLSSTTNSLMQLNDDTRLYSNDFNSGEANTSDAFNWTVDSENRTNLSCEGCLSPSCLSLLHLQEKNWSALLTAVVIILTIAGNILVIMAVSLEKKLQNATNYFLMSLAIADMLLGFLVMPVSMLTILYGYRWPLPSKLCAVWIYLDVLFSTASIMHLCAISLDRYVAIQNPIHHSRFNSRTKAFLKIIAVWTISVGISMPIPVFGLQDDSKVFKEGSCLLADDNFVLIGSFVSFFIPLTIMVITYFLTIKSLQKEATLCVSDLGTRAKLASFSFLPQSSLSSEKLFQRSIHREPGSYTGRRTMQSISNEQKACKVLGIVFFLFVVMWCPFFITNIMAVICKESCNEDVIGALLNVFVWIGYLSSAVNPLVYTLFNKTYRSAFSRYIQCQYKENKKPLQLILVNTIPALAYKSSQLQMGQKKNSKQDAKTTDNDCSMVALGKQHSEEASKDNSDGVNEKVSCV
Chain of Histamine H1 receptor (P35367 whole entry): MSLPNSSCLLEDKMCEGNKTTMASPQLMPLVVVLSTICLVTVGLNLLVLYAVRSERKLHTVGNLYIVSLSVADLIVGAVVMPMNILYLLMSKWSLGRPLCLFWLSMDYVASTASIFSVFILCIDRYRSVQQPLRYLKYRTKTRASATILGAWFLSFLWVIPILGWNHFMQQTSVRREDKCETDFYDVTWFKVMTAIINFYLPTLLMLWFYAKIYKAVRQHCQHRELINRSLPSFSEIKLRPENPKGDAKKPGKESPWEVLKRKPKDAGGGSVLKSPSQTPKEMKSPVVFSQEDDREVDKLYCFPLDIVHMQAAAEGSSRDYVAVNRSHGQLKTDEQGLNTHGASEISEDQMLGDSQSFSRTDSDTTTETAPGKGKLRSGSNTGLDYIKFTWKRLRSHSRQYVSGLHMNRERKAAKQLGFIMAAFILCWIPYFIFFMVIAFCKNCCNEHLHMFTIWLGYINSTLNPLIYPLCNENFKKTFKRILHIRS
Chain of 5-hydroxytryptamine receptor 2B (P41595 whole entry): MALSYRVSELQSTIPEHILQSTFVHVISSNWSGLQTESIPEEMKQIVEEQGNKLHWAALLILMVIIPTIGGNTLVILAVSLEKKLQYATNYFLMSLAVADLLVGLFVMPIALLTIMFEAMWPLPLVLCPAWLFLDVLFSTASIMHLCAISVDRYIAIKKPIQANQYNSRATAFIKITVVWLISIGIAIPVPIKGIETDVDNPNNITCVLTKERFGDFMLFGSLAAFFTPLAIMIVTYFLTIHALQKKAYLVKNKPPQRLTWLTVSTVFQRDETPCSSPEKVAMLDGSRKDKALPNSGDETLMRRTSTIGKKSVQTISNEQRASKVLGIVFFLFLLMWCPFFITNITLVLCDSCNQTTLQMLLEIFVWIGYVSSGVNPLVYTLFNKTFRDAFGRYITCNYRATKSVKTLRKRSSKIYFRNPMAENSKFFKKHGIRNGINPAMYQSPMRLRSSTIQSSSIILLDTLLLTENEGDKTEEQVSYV
Chain of D(2) dopamine receptor (Homo sapiens) (P14416 whole entry): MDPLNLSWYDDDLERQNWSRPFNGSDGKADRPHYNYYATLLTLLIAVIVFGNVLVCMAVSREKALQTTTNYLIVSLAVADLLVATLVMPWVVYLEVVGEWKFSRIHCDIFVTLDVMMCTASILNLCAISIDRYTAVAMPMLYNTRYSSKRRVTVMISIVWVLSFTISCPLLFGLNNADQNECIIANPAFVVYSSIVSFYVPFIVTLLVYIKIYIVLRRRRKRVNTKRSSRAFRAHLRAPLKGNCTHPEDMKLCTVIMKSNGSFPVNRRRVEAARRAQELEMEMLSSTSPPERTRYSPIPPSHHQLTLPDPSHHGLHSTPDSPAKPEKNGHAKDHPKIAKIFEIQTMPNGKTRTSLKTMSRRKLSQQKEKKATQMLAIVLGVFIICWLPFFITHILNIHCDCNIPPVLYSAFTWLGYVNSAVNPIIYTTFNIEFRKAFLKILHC
Chain of D(3) dopamine receptor (Homo sapiens) (P35462 whole entry): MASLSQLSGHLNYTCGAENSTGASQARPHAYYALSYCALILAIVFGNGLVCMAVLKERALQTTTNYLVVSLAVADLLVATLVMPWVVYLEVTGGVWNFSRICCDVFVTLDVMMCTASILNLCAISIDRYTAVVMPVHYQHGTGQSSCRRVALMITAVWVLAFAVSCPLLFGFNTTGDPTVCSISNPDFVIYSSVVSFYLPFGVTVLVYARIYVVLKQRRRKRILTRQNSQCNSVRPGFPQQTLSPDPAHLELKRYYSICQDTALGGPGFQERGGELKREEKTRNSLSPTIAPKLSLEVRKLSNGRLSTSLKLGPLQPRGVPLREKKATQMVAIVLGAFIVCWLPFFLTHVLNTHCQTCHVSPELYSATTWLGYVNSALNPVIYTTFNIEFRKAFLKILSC

Ki [1]: 442 nM
SMILES: O=C(CCCN1CCCc2ccccc2C1)c1ccc(Cl)cc1

inhibition (INH) [3]: < 50%
inhibition [4]: < 50%
inhibition [5]: < 50%
inhibition (INH) [2]: < 50%
inhibition [6]: < 50%
inhibition (INH) [7]: < 50%
inhibition [8]: < 50%
SMILES: CC1(C)CC(=O)N(CCCCN2CCc3ccccc3C2)C(=O)C1.Cl

Ki [1]: 1100 nM
SMILES: O=C1c2ccccc2CC1CCN1CCc2ccccc2C1 (centres undefined)

Ki [1]: 37 nM
SMILES: Clc1ccc2sc(CCCCN3CCC4CCCCC4C3)nc2c1 (centres undefined)

Ki [1]: 251 nM
inhibition (INH) [7]: < 50%
SMILES: O=C1c2ccc(F)cc2CC1CCN1CCc2ccccc2C1 (centres undefined)

Ki [1]: 129 nM
SMILES: Clc1cccc2c1CN(CCCCc1nc3ccccc3s1)CC2

Ki [1]: > 10000 nM
SMILES: CC1(C)CC(=O)N(CCCCN2Cc3ccccc3C2)C(=O)C1

Ki [1]: 50 nM
SMILES: O=C1c2ccc(Cl)cc2CC1CCN1CCc2ccccc2C1 (centres undefined)

inhibition (INH) [3]: < 50%
inhibition [4]: < 50%
inhibition [5]: < 50%
inhibition [8]: < 50%
SMILES: Cl.Clc1ccc(C(=CCCN2CCc3ccccc3C2)c2ccc(Cl)cc2)cc1

inhibition [4]: < 50%
Ki [1]: 194 nM
inhibition (INH) [2]: < 50%
inhibition (INH) [7]: < 50%
SMILES: C1=C(CCN2CCc3ccccc3C2)Cc2ccccc21

The remaining lines, values behind:

SMILES: COc1cc2c(cc1OC)CN(CCCCc1nc3cc(Cl)ccc3s1)CC2
Ki [1]: 272 nM

SMILES: O=C1Cc2cc(C(=O)CCCN3CCc4ccccc4C3)ccc2N1
Ki [1]: 3340 nM
inhibition (INH) [2]: < 50%

SMILES: O=C(CCCN1CCc2ccccc2CC1)c1ccc(Cl)cc1
Ki [1]: 82 nM

SMILES: C1=C(CCN2CCc3ccccc3C2)CCc2ccccc21
Ki [1]: 140 nM

SMILES: Cl.Cl.c1ccc2c(c1)CCN(CCCc1nc3ccccc3[nH]1)C2
inhibition (INH) [3]: < 50%
Ki [5]: > 10000 nM
Ki [1]: 127 nM
Ki [7]: > 10000 nM

SMILES: c1ccc2c(c1)CCN(CCCc1nc3ccccc3s1)C2
inhibition [4]: < 50%
Ki [1]: 41 nM

SMILES: O=C(CCCN1CCCc2ccccc21)c1ccc(Cl)cc1
inhibition (INH) [3]: < 50%
inhibition [4]: < 50%
inhibition [9]: < 50%
inhibition [5]: < 50%
inhibition (INH) [2]: < 50%
inhibition [6]: < 50%
inhibition [8]: < 50%

SMILES: Cl.O=C(CCCN1CCCCc2ccccc21)c1ccc(Cl)cc1
inhibition (INH) [3]: < 50%
inhibition [4]: < 50%
inhibition [9]: < 50%
inhibition [5]: < 50%
inhibition (INH) [2]: < 50%
inhibition [6]: < 50%
inhibition (INH) [7]: < 50%
inhibition [8]: < 50%
